In ChEMBL document CHEMBL3045123, “Isolation and identification of antifungal fatty acids from the basidiomycete Gomphus floccosus” (J Agric Food Chem, 2008):
Activity calls are given as the source filed them. No cut-off for these calls is given here.

Legend:
[1] = tested on: Colletotrichum gloeosporioides; test: Antifungal activity against Colletotrichum gloeosporioides assessed as inhibition of fungal growth measured after 72 hr by 96-well microdilution assay; format: functional, organism-based
Outline: (§1)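 Conidia were harvested from 7-10 day PDA cultures grown at 24 °C with a 12 h photoperiod, filtered through Miracloth, and set to 1.0 × 10^6 conidia/mL by A625. Six-point microdilution broth format used final concentrations of 1, 3.3, 10, 33, 100 and 333 µM, with captan as standard. Growth was read at A620 at 0-72 h (Phomopsis also 120 and 144 h). Two experiments were pooled; IC50 was taken as 50% growth reduction.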

Phomopsis obscurans [2] = test: Antifungal activity against Phomopsis obscurans assessed as inhibition of fungal growth measured after 120 hr by 96-well microdilution assay; format: functional, organism-based; conditions: Paraphomopsis obscurans; outline: as §1
Phomopsis viticola [3] = test: Antifungal activity against Phomopsis viticola assessed as inhibition of fungal growth measured after 144 hr by 96-well microdilution assay
Colletotrichum acutatum [4] = test: Antifungal activity against Colletotrichum acutatum assessed as inhibition of fungal growth measured after 48 hr by 96-well microdilution assay; format: functional, organism-based; outline: as §1
Phomopsis viticola [5] = test: Antifungal activity against Phomopsis viticola assessed as inhibition of fungal growth measured after 120 hr by 96-well microdilution assay
Colletotrichum acutatum [6] = test: Antifungal activity against Colletotrichum acutatum assessed as inhibition of fungal growth measured after 72 hr by 96-well microdilution assay; format: functional, organism-based; outline: as §1
Fusarium oxysporum [7] = test: Antifungal activity against Fusarium oxysporum assessed as inhibition of fungal growth measured after 72 hr by 96-well microdilution assay; format: functional, organism-based; outline: as §1
Botrytis cinerea [8] = test: Antifungal activity against Botryotinia fuckeliana assessed as inhibition of fungal growth measured after 72 hr by 96-well microdilution assay; format: functional, organism-based; outline: as §1
[9] = tested on: Colletotrichum gloeosporioides; test: Antifungal activity against Colletotrichum gloeosporioides assessed as inhibition of fungal growth measured after 48 hr by 96-well microdilution assay; format: functional, organism-based; outline: as §1
Colletotrichum fragariae [10] = test: Antifungal activity against Colletotrichum fragariae assessed as inhibition of fungal growth measured after 48 hr by 96-well microdilution assay; format: functional, organism-based; outline: as §1
Botrytis cinerea [11] = test: Antifungal activity against Botryotinia fuckeliana assessed as inhibition of fungal growth measured after 48 hr by 96-well microdilution assay; format: functional, organism-based; outline: as §1
Fusarium oxysporum [12] = test: Antifungal activity against Fusarium oxysporum assessed as inhibition of fungal growth measured after 48 hr by 96-well microdilution assay; format: functional, organism-based; outline: as §1
Colletotrichum fragariae [13] = test: Antifungal activity against Colletotrichum fragariae assessed as inhibition of fungal growth measured after 72 hr by 96-well microdilution assay; format: functional, organism-based; outline: as §1
Colletotrichum fragariae [14] = test: Antifungal activity against Colletotrichum fragariae assessed as inhibition of fungal growth at 80 ug measured after 4 to 5 days by direct bioautography; format: functional; conditions: read-out: DIZ
Outline: (§2)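 For TLC direct bioautography, developed plates were sprayed with a conidial suspension of the test fungus. Plates were incubated in a moisture chamber at 26 °C with a 12 h photoperiod. Zones of growth inhibition were measured as diameters 4-5 days after treatment and reported as mean zone dimensions (mm) ± SD.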

Colletotrichum acutatum [15] = test: Antifungal activity against Colletotrichum acutatum assessed as inhibition of fungal growth at 80 ug measured after 4 to 5 days by direct bioautography; format: functional; conditions: read-out: DIZ; outline: as §2
Colletotrichum acutatum [16] = test: Antifungal activity against Colletotrichum acutatum assessed as inhibition of fungal growth at 20 ug measured after 4 to 5 days by direct bioautography; format: functional; conditions: read-out: DIZ; outline: as §2
[17] = tested on: Colletotrichum gloeosporioides; test: Antifungal activity against Colletotrichum gloeosporioides assessed as inhibition of fungal growth at 20 ug measured after 4 to 5 days by direct bioautography; format: functional; conditions: read-out: DIZ; outline: as §2
[18] = tested on: Colletotrichum gloeosporioides; test: Antifungal activity against Colletotrichum gloeosporioides assessed as inhibition of fungal growth at 80 ug measured after 4 to 5 days by direct bioautography; format: functional; conditions: read-out: DIZ; outline: as §2
Colletotrichum fragariae [19] = test: Antifungal activity against Colletotrichum fragariae assessed as inhibition of fungal growth at 20 ug measured after 4 to 5 days by direct bioautography; format: functional; conditions: read-out: DIZ; outline: as §2
[20] = tested on: Colletotrichum gloeosporioides; test: Growth stimulation of Colletotrichum gloeosporioides up to 100 uM after 24 to 72 hr by 96-well microdilution assay; format: functional, organism-based; outline: as §1
Colletotrichum acutatum [21] = test: Antifungal activity against Colletotrichum acutatum assessed as inhibition of fungal growth at 90 uM measured after 72 hr by 96-well microdilution assay; format: functional; conditions: read-out: GI
Outline: (§3)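 Initial three-point microdilution broth screen at final concentrations of 45, 90 and 135 µM, each in duplicate, against a conidial suspension adjusted photometrically to 1.0 × 10^6 conidia/mL. Growth was read as A620 at 0, 24, 48 and 72 h. Percent inhibition/stimulation means were pooled from two experiments replicated in time.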

Colletotrichum fragariae [22] = test: Growth stimulation of Colletotrichum fragariae up to 100 uM after 24 to 72 hr by 96-well microdilution assay; format: functional, organism-based; outline: as §1
Colletotrichum acutatum [23] = test: Antifungal activity against Colletotrichum acutatum assessed as inhibition of fungal growth at 90 uM measured after 48 hr by 96-well microdilution assay; format: functional; conditions: read-out: GI; outline: as §3
Phomopsis obscurans [24] = test: Antifungal activity against Phomopsis obscurans assessed as inhibition of fungal growth measured after 144 hr by 96-well microdilution assay; format: functional, organism-based; conditions: Paraphomopsis obscurans; outline: as §1
Colletotrichum fragariae [25] = test: Growth stimulation of Colletotrichum fragariae at 333 uM after 24 to 72 hr by 96-well microdilution assay; format: functional, organism-based; outline: as §1
Fusarium oxysporum [26] = test: Growth stimulation of Fusarium oxysporum at 333 uM after 24 to 72 hr by 96-well microdilution assay; format: functional, organism-based; outline: as §1
[27] = tested on: Colletotrichum gloeosporioides; test: Growth stimulation of Colletotrichum gloeosporioides at 333 uM after 24 to 72 hr by 96-well microdilution assay; format: functional, organism-based; outline: as §1

| Compound | IC50 [1] [µM] | IC50 (Phomopsis obscurans [2]) [µM] | IC50 (Phomopsis viticola [3]) [µM] | IC50 (Colletotrichum acutatum [4]) [µM] | IC50 (Phomopsis viticola [5]) [µM] | IC50 (Colletotrichum acutatum [6]) [µM] | IC50 (Fusarium oxysporum [7]) [µM] | IC50 (Botrytis cinerea [8]) [µM] | IC50 [9] [µM] | IC50 (Colletotrichum fragariae [10]) [µM] | IC50 (Botrytis cinerea [11]) [µM] | IC50 (Fusarium oxysporum [12]) [µM] | IC50 (Colletotrichum fragariae [13]) [µM] | zone of inhibition at 80 µg/disc (Colletotrichum fragariae [14]) [mm] | zone of inhibition at 80 µg/disc (Colletotrichum acutatum [15]) [mm] | zone of inhibition at 20 µg/disc (Colletotrichum acutatum [16]) [mm] | zone of inhibition at 20 µg/disc [17] [mm] | zone of inhibition at 80 µg/disc [18] [mm] | zone of inhibition at 20 µg/disc (Colletotrichum fragariae [19]) [mm] | other results |
| --- | --- | --- | --- | --- | --- | --- | --- | --- | --- | --- | --- | --- | --- | --- | --- | --- | --- | --- | --- | --- |
| O=C1C2CC=CCC2C(=O)N1SC(Cl)(Cl)Cl (centres undefined) [CAPTAN] | 4.7 | 1.1 | < 1 | 2.5 | < 1 | 5.2 | 16 | 2.8 | 2.1 | 1.6 | 1.4 | 2.8 | 3 | – | – | – | – | – | – | – |
| CCCCCC(=O)/C=C\C=C\CCCCCCCC(=O)O | > 333 | 4.5 | 38 | > 333 | 115 | > 333 | > 333 | > 333 | > 333 | 160 | 120 | > 333 | 270 | 8 | 19 | 4 | 6 | 7 | 6 | – |
| CCCCC/C=C\C=C\[C@@H](O)CCCCCCCC(=O)O | > 333 | 10 | 100 | > 333 | > 333 | > 333 | > 333 | > 333 | > 333 | > 333 | > 333 | > 333 | > 333 | 10 | 19 | 5 | 3 | 7 | 6 | Activity [20]: Active; growth inhibition (GI) (Phomopsis viticola [3]): Dose-dependent effect; inhibition of growth at 90 µM (Colletotrichum acutatum [21]): 37%; Activity (Colletotrichum fragariae [22]): Active; inhibition of growth at 90 µM (Colletotrichum acutatum [23]): 79%; growth inhibition (GI) (Phomopsis obscurans [24]): Dose-dependent effect; Activity (Colletotrichum fragariae [25]): inactive; Activity (Fusarium oxysporum [26]): Active; Activity [27]: inactive |
| CCCCC/C=C/C=C/C(=O)CCCCCCCC(=O)O | > 333 | 23 | 65 | > 333 | 110 | > 333 | > 333 | > 333 | > 333 | 91 | 90 | > 333 | > 333 | 6 | 17 | 8 | 6 | 7 | 4 | – |
